According to ChEMBL document CHEMBL4385635, “Styryl quinazolinones and its ethynyl derivatives induce myeloid differentiation” (Bioorg Med Chem Lett, 2019):
Active and inactive are the calls of the source. The rule behind the calls is not given here.

Tests used:
L1210 = assay: Cytotoxicity against mouse L1210 cells assessed as reduction in cell viability after 48 hrs by trypan blue staining-based hemocytometric analysis; format: functional; conditions: L1210, 48 h
Tubulin = Tubulin (Bos taurus, UniProt Q6B856+Q862L2+Q862F3); assay: Inhibition of bovine brain tubulin polymerization
HL-60 [1] = assay: Induction of apoptosis in human HL60 cells at 10 uM after 7 days; format: functional
Summary of the method: (§1)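 Apoptosis in compound-treated HL-60 cells was scored semi-quantitatively (− to +++), alongside the differentiation read-outs, against a 0.1% DMSO vehicle control.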

HL-60 [2] = assay: Induction of differentiation of human HL60 cells assessed as increase in CEBPA mRNA expression at by QT-PCR analysis; format: functional, cell-based
Summary of the method: (§2)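 HL-60 cells were treated and CEBPA and CEBPE mRNA levels were measured by quantitative RT-PCR. Results are expressed as fold increase relative to DMSO-treated cells.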

HL-60 [3] = assay: Induction of differentiation of human HL60 cells assessed as increase in CD11b positive cells at 10 uM after 7 days by flow cytometric analysis (reference value: 3.94%); format: functional
HL-60 [4] = assay: Induction of differentiation of human HL60 cells assessed as morphological changes at 10 uM after 7 days by NBT reduction assay; format: functional
Summary of the method: (§3)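 HL-60 cells were screened for differentiation by Wright-Giemsa morphology and NBT reduction, and apoptosis was scored alongside. Controls were 0.1% DMSO as vehicle and ATRA at 1 μM as positive. Each result was graded on a semiquantitative scale (−, ±, + to +++).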

HL-60 [5] = assay: Induction of differentiation of human HL60 cells assessed as increase in CEBPE mRNA expression at 10 uM by QT-PCR analysis; format: functional; summary of the method: as §2
HL-60 [6] = assay: Induction of differentiation of human HL60 cells assessed as increase in CEBPA mRNA expression at 10 uM by QT-PCR analysis; format: functional; summary of the method: as §2
HL-60 [7] = assay: Induction of differentiation of human HL60 cells assessed as morphological changes at 10 uM after 7 days by Wright-Giemsa staining based assay; format: functional; summary of the method: as §3
HL-60 [8] = assay: Induction of differentiation of human HL60 cells assessed as morphological changes at 10 uM after 7 days; format: functional; summary of the method: as §3
HL-60 [9] = assay: Cytotoxicity against human HL60 cells assessed as reduction in cell viability at >3 uM; format: functional, cell-based
HL-60 [10] = assay: Cytotoxicity against human HL60 cells assessed as reduction in cell viability at 1 uM; format: functional, cell-based
HL-60 [11] = assay: Induction of differentiation of human HL60 cells assessed as morphological changes at 1 uM after 7 days; format: functional, cell-based
Summary of the method: (§4)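 HL-60 cells were treated with compound, with 0.1% DMSO as vehicle control. Differentiation was judged by Wright-Giemsa morphology and NBT reduction, each scored semi-quantitatively from − through ± to +++.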

HL-60 [12] = assay: Induction of differentiation of human HL60 cells assessed as increase in CD11b positive cells after 7 days by flow cytometric analysis relative to control; format: functional, cell-based
Summary of the method: (§5)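 HL-60 cells were exposed to compound for 7 days, then stained with APC-conjugated anti-human/mouse CD11b antibody, with rat IgG2b as isotype control. CD11b-positive cells were measured by flow cytometry and reported as percent increase relative to the DMSO vehicle.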

HL-60 [13] = assay: Induction of differentiation of human HL60 cells assessed as morphological changes at 1 uM after 7 days by NBT reduction assay; format: functional
Summary of the method: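 In compound-treated HL-60 cells, differentiation was read as NBT reduction. Scoring was semi-quantitative (−, ±, + to +++) against a 0.1% DMSO vehicle control.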

HL-60 [14] = assay: Induction of differentiation of human HL60 cells assessed as morphological changes at 1 uM after 7 days by Wright-Giemsa staining based assay; format: functional
Summary of the method: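 Compound-treated HL-60 cells were stained with Wright-Giemsa and examined for granulocytic morphology. Scoring was semi-quantitative (− to +++) against a 0.1% DMSO vehicle control.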

HL-60 [15] = assay: Induction of apoptosis in human HL60 cells at 1 uM after 7 days; format: functional; summary of the method: as §1
HL-60 [16] = assay: Induction of differentiation of human HL60 cells assessed as increase in CEBPA mRNA expression at 1 uM by QT-PCR analysis; format: functional
Summary of the method: (§6)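 HL-60 cells were treated with compound over a time course. CEBPA or CEBPE mRNA levels were measured and expressed as fold increase relative to the DMSO vehicle.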

HL-60 [17] = assay: Induction of differentiation of human HL60 cells assessed as increase in CD11b positive cells at 1 uM after 7 days by flow cytometric analysis (reference value: 3.94%); format: functional; summary of the method: as §5
HL-60 [18] = assay: Induction of differentiation of human HL60 cells assessed as increase in CEBPE mRNA expression at by QT-PCR analysis; format: functional, cell-based; summary of the method: as §6
HL-60 [19] = assay: Cytotoxicity against human HL60 cells assessed as reduction in cell viability at 3 uM; format: functional, cell-based
HL-60 [20] = assay: Induction of differentiation of human HL60 cells assessed as morphological changes at 3 uM after 7 days; format: functional, cell-based; summary of the method: as §4
HL-60 [21] = assay: Induction of differentiation of human HL60 cells assessed as morphological changes at 3 uM after 7 days by NBT reduction assay; format: functional; summary of the method: as §3
HL-60 [22] = assay: Induction of apoptosis in human HL60 cells at 3 uM after 7 days; format: functional; summary of the method: as §3
HL-60 [23] = assay: Induction of differentiation of human HL60 cells assessed as increase in CEBPE mRNA expression at 7 uM by QT-PCR analysis; format: functional; summary of the method: as §2
HL-60 [24] = assay: Induction of differentiation of human HL60 cells assessed as increase in CD11b positive cells at 7 uM after 7 days by flow cytometric analysis (reference value: 3.94%); format: functional
HL-60 [25] = assay: Induction of differentiation of human HL60 cells assessed as increase in CEBPA mRNA expression at 7 uM by QT-PCR analysis; format: functional; summary of the method: as §2
HL-60 [26] = assay: Induction of differentiation of human HL60 cells assessed as morphological changes at 3 uM after 7 days by Wright-Giemsa staining based assay; format: functional; summary of the method: as §3
HL-60 [27] = assay: Induction of differentiation of human HL60 cells assessed as increase in CD11b positive cells at 3 uM after 7 days by flow cytometric analysis (reference value: 3.94%); format: functional
HL-60 [28] = assay: Induction of differentiation of human HL60 cells assessed as increase in CEBPA mRNA expression at 3 uM by QT-PCR analysis; format: functional; summary of the method: as §2
HL-60 [29] = assay: Induction of differentiation of human HL60 cells assessed as increase in CD11b positive cells at 5 uM after 7 days by flow cytometric analysis (reference value: 3.94%); format: functional
HL-60 [30] = assay: Induction of differentiation of human HL60 cells assessed as increase in CEBPE mRNA expression at 3 uM by QT-PCR analysis; format: functional; summary of the method: as §2

Cc1cc(-n2c(/C=C/c3ccccc3)nc3ccc(Cl)cc3c2=O)n(-c2ccccc2)n1
IC50 (L1210): 15 µM

Oc1nc(/C=C/c2ccccc2)nc2ccc(Cl)cc12
IC50 (Tubulin): 2.5 µM

COc1ccccc1-n1c(/C=C/c2ccc(O)c(O)c2)nc2ccccc2c1=O
Activity (HL-60 [1]): 5 - 30% | Activity (HL-60 [2]; TDE = time-dependent effect): Tde | Activity (HL-60 [3]): 25.9 - 51.2% | Activity (HL-60 [4]): 5 - 30% | fold change (FC) (HL-60 [5]): 2.1 | fold change (FC) (HL-60 [6]): 1.5 | Activity (HL-60 [7]): 5 - 30%

C#Cc1ccc(-n2c(/C=C/c3ccc(O)cc3)nc3ccccc3c2=O)cc1
Activity (HL-60 [1]): 5 - 30% | Activity (HL-60 [4]): 5 - 30% | Activity (HL-60 [7]): 5 - 30% | Activity (HL-60 [8]): 5 - 30%

O=c1c2sccc2nc(/C=C/c2ccc([N+](=O)[O-])o2)n1-c1ccccc1Cl
Activity (HL-60 [1]): 5 - 30% | Activity (HL-60 [9]): Active | Activity (HL-60 [2]): Active | Activity (HL-60 [10]): Active | Activity (HL-60 [11]): inactive | Activity (HL-60 [12]): inactive | Activity (HL-60 [4]): 5 - 30%

CC1=C(/C=C/C(C)=C/C=C/C(C)=C/C(=O)O)C(C)(C)CCC1 [TRETINOIN]
Activity (HL-60 [2]; TDE = time-dependent effect): Tde | Activity (HL-60 [13]): >60% | Activity (HL-60 [14]): >60% | Activity (HL-60 [15]): >60% | fold change (FC) (HL-60 [16]): 3 | Activity (HL-60 [17]): 96.4%

Cc1ccc(-n2c(/C=C/c3ccc([N+](=O)[O-])o3)nc3ccsc3c2=O)cc1
Activity (HL-60 [1]): 5 - 30% | Activity (HL-60 [9]): Active

O=c1c2ccccc2nc(/C=C/c2ccc([N+](=O)[O-])o2)n1-c1ccccc1F
Activity (HL-60 [1]): >60% | Activity (HL-60 [2]; TDE = time-dependent effect): Tde | Activity (HL-60 [3]): 59% | Activity (HL-60 [4]): 30 - 60% | fold change (FC) (HL-60 [5]): 6 | fold change (FC) (HL-60 [6]): 1.8 | Activity (HL-60 [7]): 30 - 60%

Cc1cc(C#Cc2ccc(C(C)(C)C)cc2)ccc1-n1c(/C=C/c2ccc([N+](=O)[O-])o2)nc2ccccc2c1=O
Activity (HL-60 [1]): 5 - 30% | Activity (HL-60 [2]): inactive | Activity (HL-60 [12]): inactive | Activity (HL-60 [4]): 5 - 30% | Activity (HL-60 [18]): inactive | Activity (HL-60 [7]): 5 - 30% | Activity (HL-60 [8]): 5 - 30%

O=c1c2sccc2nc(/C=C/c2ccc([N+](=O)[O-])o2)n1-c1cccc(Cl)c1
Activity (HL-60 [1]): 5 - 30% | Activity (HL-60 [9]): Active | Activity (HL-60 [19]): Active | Activity (HL-60 [20]): inactive

COc1ccccc1-n1c(/C=C/c2ccc([N+](=O)[O-])o2)nc2ccc(F)cc2c1=O
Activity (HL-60 [1]): >60% | Activity (HL-60 [2]; TDE = time-dependent effect): Tde | Activity (HL-60 [21]): 5 - 30% | Activity (HL-60 [22]): 30 - 60% | fold change (FC) (HL-60 [23]): 2.6 | Activity (HL-60 [24]): 89% | Activity (HL-60 [3]): 94.2% | Activity (HL-60 [4]): 30 - 60% | fold change (FC) (HL-60 [25]): 1.6 | Activity (HL-60 [7]): 30 - 60% | Activity (HL-60 [26]): 5 - 30%

O=C(O)c1cccc(-n2c(/C=C/c3ccc([N+](=O)[O-])o3)nc3ccccc3c2=O)c1
Activity (HL-60 [4]): 5 - 30% | Activity (HL-60 [7]): 5 - 30%

O=c1[nH]c(/C=C/c2ccc([N+](=O)[O-])o2)nc2ccsc12
Activity (HL-60 [1]): 5 - 30% | Activity (HL-60 [9]): Active | Activity (HL-60 [2]): Active | Activity (HL-60 [19]): Active | Activity (HL-60 [12]): inactive | Activity (HL-60 [20]): inactive | Activity (HL-60 [4]): 5 - 30%

O=c1c2sccc2nc(/C=C/c2ccc([N+](=O)[O-])o2)n1-c1ccc(Cl)cc1
Activity (HL-60 [1]): 5 - 30% | Activity (HL-60 [9]): Active | Activity (HL-60 [19]): Active | Activity (HL-60 [20]): inactive

COc1cc(/C=C/c2nc3ccccc3c(=O)n2-c2c(Cl)cccc2Cl)ccc1O
Activity (HL-60 [1]): 5 - 30%

O=c1c2cc(F)ccc2nc(/C=C/c2ccc([N+](=O)[O-])o2)n1-c1ccccc1
Activity (HL-60 [2]; TDE = time-dependent effect): Tde | Activity (HL-60 [21]): 30 - 60% | Activity (HL-60 [22]): 30 - 60% | Activity (HL-60 [27]): 42.2% | fold change (FC) (HL-60 [28]): 2.5 | Activity (HL-60 [29]): 68.6% | fold change (FC) (HL-60 [30]): 10.3 | Activity (HL-60 [26]): 30 - 60%
